Structures are written as SMILES.

This series in a line: Toxicity liver stage against HepG2, at 10uM. To be noted: human, HepG2-A16-CD81EGFP cells; read-out: INHIBITION
Format: cell-based. Also noted: test concentration 10 uM, cell line HepG2-A16-CD81EGFP. Put shortly: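 Uninfected HepG2-A16-CD81EGFP cells, 3 × 10^3 per well, 1536-well, plated on prespotted compound at 10 μM final, parasite-free screening media added to match infected plates; puromycin 10 μM positive, DMSO 0.5% negative; run in parallel with 48 h PbLuc assay at 37 °C, 5% CO2; viability by CellTiter-Glo luminescence, normalized to controls.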
On to `CCCOc1ccc(C(=O)Oc2cc(=O)n3cccc(C)c3n2)cc1`, for which the cytotoxicity at 10 µM came to 5.17%.

In the case of `Fc1ccc(OCCCN2CCOC(Cn3cncn3)C2)cc1` (centres undefined), the cytotoxicity at 10 µM was -1.03%.

`CC(C)(C)c1nc(CN2CCOC(Cn3cccn3)C2)no1` (centres undefined): the cytotoxicity at 10 µM is -18.5%.

Consider `COc1ccccc1[C@@H]1CN(Cc2ccncc2)C[C@H]1C(=O)O`, for which the cytotoxicity at 10 µM was -4.23%.

Turning to `CC(C)S(=O)(=O)Cc1cccc(NC(=O)c2ccc[nH]2)c1`, the cytotoxicity at 10 µM was -0.118%.

For `CC(C)c1cc(C(=O)N2CCOC3(CCNCC3)C2)no1`, the cytotoxicity at 10 µM amounted to 3.65%.

Consider `CCCc1cc(=O)[nH]c2nnc(SCC(N)=O)n12`, for which the cytotoxicity at 10 µM was 13.8%.

`CN(C)CCN1CCCC12CCN(C(=O)c1cccn1C)CC2`: the cytotoxicity at 10 µM was -2.03%.

As to `O=C(c1ccc[nH]1)N1Cc2nccn2CC(Cn2ncccc2=O)C1` (centres undefined), the cytotoxicity at 10 µM stood at 3.66%.

Consider `O=C(CO)N1CCC(CCc2ccnc(Nc3cnccn3)c2)CC1`, for which the cytotoxicity at 10 µM was -0.459%.

Consider `CC(C)c1cc(C(=O)N2CCCN(CCCc3ccccc3)CC2)[nH]n1`, for which the cytotoxicity at 10 µM was found to be 0.271%.

Consider `COc1cc2cc(C)c(SCCN3CCCC3)nc2cc1OC`, for which the cytotoxicity at 10 µM was -7.48%.

Consider `COC(=O)c1ccc(C(=O)N2CCCC(Nc3ccc(F)cc3)C2)cc1` (centres undefined), for which the cytotoxicity at 10 µM was 1.34%.

As to `CCC(O)CN1CCN(C(=O)c2cccc(CC#N)c2)CC1` (centres undefined), the cytotoxicity at 10 µM was -11.6%.

Take `COc1cccc2c1OCC(C(=O)NCc1ncc3c(n1)CCC3)C2` (centres undefined): the cytotoxicity at 10 µM was -8.51%.

Take `COc1ccc(CN2CCN(C3CCc4ccccc4C3)CC2)cc1O` (centres undefined): the cytotoxicity at 10 µM was -6.55%.

Take `COCCC(=O)N1CCc2cc(Cl)cc(Cl)c2C1`: the cytotoxicity at 10 µM is -13.1%.

As to `CC(C)(C)CC(NC(=O)N1CCC(C(N)=O)CC1)C(F)(F)F` (centres undefined), the cytotoxicity at 10 µM is -1.14%.

For `COCCN(CCOC)Cc1c(C)nc2ccccc2c1O`, the cytotoxicity at 10 µM amounted to 2.08%.

On to `OCC(O)CSCc1cc(Cl)ccc1Cl` (centres undefined), for which the cytotoxicity at 10 µM is -147%.

Turning to `N#Cc1ccc(C(=O)NS(=O)(=O)c2ccc(C#N)c(Cl)c2)cc1`, the cytotoxicity at 10 µM was 5.44%.

For `Cn1ccc(NC2CCN(C3CC3)C2=O)n1` (centres undefined), the cytotoxicity at 10 µM was found to be 7.31%.

As for `Cc1cccc(CN2C(=O)CC[C@@H]3[C@H]2CCN3Cc2ccc(C)s2)n1`, the cytotoxicity at 10 µM stood at 5.45%.

For the compound `O=C(Cc1ccsc1)N1CCOC(c2nc(-c3ncccn3)no2)C1` (centres undefined), the cytotoxicity at 10 µM was -7.83%.

For the compound `CS(=O)(=O)NCc1nnc2n1CCN(Cc1ccc(F)cc1)C2`, the cytotoxicity at 10 µM was -72.7%.

Turning to `CCN(CC1CCCCO1)C(=O)CCNC(=O)c1ccccc1F` (centres undefined), the cytotoxicity at 10 µM is -42.9%.

With `Cc1nc(Nc2nncs2)cc(C2CNC2)n1`, the cytotoxicity at 10 µM was found to be 5.88%.

For the compound `CCn1ccnc1C1CCCN(c2nccc3ccccc23)C1` (centres undefined), the cytotoxicity at 10 µM is -2.74%.

Consider `O=C(NCc1cncc2c1CCN(C1CCOC1)C2)c1ccco1` (centres undefined), for which the cytotoxicity at 10 µM was determined as 0.797%.

Turning to `CNC(=O)C1CCN(c2ncnc3c2CCN(C(=O)C2CC2)C3)C1` (centres undefined), the cytotoxicity at 10 µM is 1.67%.

Turning to `CCc1cnc(CN(C(C)=O)C2CCN(CC(=O)N3CCCC3)C2)o1` (centres undefined), the cytotoxicity at 10 µM was -6.63%.

`CC(=O)N1CCC(c2cccc(NC3CCOCC3)n2)CC1`: the cytotoxicity at 10 µM worked out at 13.3%.

Turning to `CCC1(C)Cc2ccccc2-c2nc(NCCO)nc(O)c21` (centres undefined), the cytotoxicity at 10 µM is 4.1%.

For `c1cc2c(cc1CN1CC[C@H]3[C@H]1CCN3CC1CC1)OCO2`, the cytotoxicity at 10 µM is 1.67%.

As to `O=C(c1ccc[nH]1)N1C[C@H](OCc2ccccn2)[C@H]2COC[C@H]21`, the cytotoxicity at 10 µM was 0.238%.

For the compound `Cc1cnc(C(=O)NCC(c2ccc(C)o2)N2CCOCC2)cn1` (centres undefined), the cytotoxicity at 10 µM is -7.2%.

Consider `CC1CC(=O)c2cc(C(=O)N3CCc4ccccc4C3)c(=O)[nH]c2C1` (centres undefined), for which the cytotoxicity at 10 µM is -4.65%.

In the case of `Cc1ccc(CNCC2CCN(CC(O)c3ccccc3)CC2)o1` (centres undefined), the cytotoxicity at 10 µM was -3.33%.

On to `COCCNC(=O)c1cc2c(s1)CCN2C(=O)c1ccccc1`, for which the cytotoxicity at 10 µM was -12.9%.

As for `Cc1ccc(CN2CCC3(CC2)CC(CC(=O)NC(C)C)CO3)s1` (centres undefined), the cytotoxicity at 10 µM is -1.72%.

Regarding `Cc1nc(N)sc1C(=O)N1CCCC(c2nccn2CCCN(C)C)C1` (centres undefined), the cytotoxicity at 10 µM is -6.82%.

For the compound `COc1cccc(-c2noc(CN3CCOCC3C)n2)c1` (centres undefined), the cytotoxicity at 10 µM was -11.7%.

Turning to `CNC(=O)N1CCC2(CC1)CN(C)c1ccc(F)cc12`, the cytotoxicity at 10 µM was -4.78%.

Turning to `Cc1ccc(C(=O)CC(SC2CCCCC2)C(=O)O)cc1` (centres undefined), the cytotoxicity at 10 µM amounted to 7.53%.

Turning to `O=C1CSCN1CC(=O)N1CCCC1c1nc2ccccc2s1` (centres undefined), the cytotoxicity at 10 µM was -12.7%.

`CN(C)c1nccc(N(C)C2CCCCC2)n1`: the cytotoxicity at 10 µM was -6.37%.

For `O=C(NCC1CC1)C1CCC2(CCNCC2)C1` (centres undefined), the cytotoxicity at 10 µM is 1.91%.

Consider `Cc1nsc(NC2CCOC3(CCCCC3)C2)n1` (centres undefined), for which the cytotoxicity at 10 µM was found to be 5%.

As to `O=S(=O)(NCC(c1ccsc1)N1CCCCCC1)c1cccs1` (centres undefined), the cytotoxicity at 10 µM was 2%.

`O=C(NCc1nc(NC2CCCC2)c2cc(Cl)ccc2n1)c1cscn1`: the cytotoxicity at 10 µM came out at 7.12%.

On to `CC1CN(C)c2ccccc2CN1C(=O)c1cscn1` (centres undefined), for which the cytotoxicity at 10 µM was -1.03%.

In the case of `CCc1nc(CN(C)C(=O)C2CCC(=O)N(CC3CCCCC3)C2)no1` (centres undefined), the cytotoxicity at 10 µM amounted to 4.46%.

Turning to `COc1ncc(C(=O)N2CCCC3(C=Cc4ccccc4O3)CC2)cn1` (centres undefined), the cytotoxicity at 10 µM was determined as 7.61%.

For the compound `NC(=O)C1CCN(CCc2ccc(NCc3cccnc3)cc2)CC1`, the cytotoxicity at 10 µM came out at 8.02%.

As to `CN(Cc1ccsc1)C(=O)c1ccc2c(c1)NC(=O)CO2`, the cytotoxicity at 10 µM is -12.8%.

On to `Cc1ccc(C(=O)N2CCOC(c3ncc(CN(C)C)[nH]3)C2)cc1F` (centres undefined), for which the cytotoxicity at 10 µM was 0.388%.

Regarding `CCOCC1CN(CCN2CCCCC2)Cc2cnn(C)c21` (centres undefined), the cytotoxicity at 10 µM was -99.9%.

As to `CC(C)N(C(=O)c1ccnc(OCC(F)(F)F)c1)c1cccnc1`, the cytotoxicity at 10 µM was found to be 8.05%.

For the compound `CC(C)N(CCCNC(=O)C1CCCN(C(N)=O)C1)S(C)(=O)=O` (centres undefined), the cytotoxicity at 10 µM was -8.51%.

Take `CNC(=O)c1cc(C)nc(C2(C)CCCN2c2cc(C)ncn2)n1` (centres undefined): the cytotoxicity at 10 µM was determined as 2.15%.

For `CC(=O)N1CCCC1c1nccc(C)n1` (centres undefined), the cytotoxicity at 10 µM was 1.31%.

`COc1ccc(C(C)Nc2ncnc3c2NC(=O)CN3)cc1` (centres undefined): the cytotoxicity at 10 µM came to 7.83%.

Consider `CCc1ccc2c(C3CN(S(C)(=O)=O)C3)ncn2c1`, for which the cytotoxicity at 10 µM worked out at 10.6%.

As for `Cc1cccc(SC2CCN(Cc3nc(CC4CC4)no3)CC2)c1`, the cytotoxicity at 10 µM is -6.51%.
